Experiments:
[1] = target: Melanocortin receptor (M1 and M4) (Homo sapiens, UniProt P32245+Q01726); assay: Selectivity for human MC4R over MC1R; format: functional
Melanocortin receptor 4 [2] = target: T1, Melanocortin receptor 4 (Homo sapiens, UniProt P32245); assay: Activity at human MC4R by cAMP accumulation in SaoS2 cells; format: functional, cell-based, SAOS-2
[3] = target: Melanocyte-stimulating hormone receptor (Homo sapiens, UniProt Q01726); assay: Activity at human MC1R by cAMP accumulation in SaoS2 cells; format: functional, cell-based, SAOS-2
Sequence of Melanocyte-stimulating hormone receptor (Q01726 whole entry): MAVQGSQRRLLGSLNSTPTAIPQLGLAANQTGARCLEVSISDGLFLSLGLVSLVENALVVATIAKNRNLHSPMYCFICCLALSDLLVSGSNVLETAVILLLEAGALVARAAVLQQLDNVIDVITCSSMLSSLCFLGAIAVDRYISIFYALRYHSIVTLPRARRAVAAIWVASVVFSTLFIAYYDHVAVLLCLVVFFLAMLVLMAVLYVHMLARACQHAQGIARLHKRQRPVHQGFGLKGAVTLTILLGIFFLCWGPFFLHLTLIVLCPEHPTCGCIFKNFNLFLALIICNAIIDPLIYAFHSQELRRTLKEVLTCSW

Melanocortin receptor 4 [4] = target: T1, Melanocortin receptor 4; assay: Displacement of [125I]NDP-alpha-MSH from human cloned MC4R expressed in HEK293 cells; format: cell-based
Method in brief: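 Binding affinity was measured by displacement of radiolabelled [125I]NDP-alpha-MSH ([Nle4, D-Phe7]-alpha-MSH) from recombinant human MC4R expressed in HEK-293 cells.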

T1 sequence (P32245 whole entry): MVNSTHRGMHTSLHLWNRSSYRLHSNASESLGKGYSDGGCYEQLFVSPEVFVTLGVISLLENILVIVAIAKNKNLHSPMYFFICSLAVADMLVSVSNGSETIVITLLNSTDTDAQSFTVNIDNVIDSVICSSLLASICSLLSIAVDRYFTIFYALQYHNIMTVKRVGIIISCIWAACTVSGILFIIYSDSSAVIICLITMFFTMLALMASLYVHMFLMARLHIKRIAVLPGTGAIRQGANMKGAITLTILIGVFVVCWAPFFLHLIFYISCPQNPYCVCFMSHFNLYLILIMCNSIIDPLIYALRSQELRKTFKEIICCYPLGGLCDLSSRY

| SMILES | EC50 ratio (MC1R/MC4R) [1] | EC50 (Melanocortin receptor 4 [2]) [µM] | EC50 [3] [µM] | Ki (Melanocortin receptor 4 [4]) [µM] |
| --- | --- | --- | --- | --- |
| N=C(N)NCCC[C@@H]1NC(=O)[C@@H](Cc2ccccc2)NC(=O)[C@H](Cc2c[nH]cn2)NC(=O)CCCCNC(=O)[C@H](Cc2c[nH]c3ccccc23)NC1=O | 0.33 | 10.1 | 3.3 |  |
| N=C(N)NCCC[C@@H]1NC(=O)[C@H](Cc2ccccc2)NC(=O)[C@H](Cc2cnc[nH]2)NC(=O)CCCCCCCNC(=O)[C@H](Cc2c[nH]c3ccccc23)NC1=O | 0.53 | 9.59 | 5.1 | 4.42 |
| NC(N)=NCCC[C@@H]1NC(=O)[C@@H](Cc2ccccc2)NC(=O)[C@H](Cc2cnc[nH]2)NC(=O)CCCCCCCNC(=O)[C@H](Cc2c[nH]c3ccccc23)NC1=O | 4.7 | 0.0164 | 0.0774 | 0.319 |
| NC(N)=NCCC[C@@H]1NC(=O)[C@@H](Cc2ccccc2)NC(=O)[C@H](Cc2cnc[nH]2)NC(=O)CCCNC(=O)[C@H](Cc2c[nH]c3ccccc23)NC1=O | 0.17 | 1.58 | 0.27 | 5.78 |
| N=C(N)NCCC[C@@H]1NC(=O)[C@@H](Cc2ccccc2)NC(=O)[C@H](Cc2c[nH]cn2)NC(=O)CCCCCNC(=O)[C@H](Cc2c[nH]c3ccccc23)NC1=O | 0.42 | 3.12 | 1.3 | 0.67 |
| N=C(N)NCCC[C@@H]1NC(=O)[C@@H](Cc2ccccc2)NC(=O)[C@H](Cc2c[nH]cn2)NC(=O)CCCCCCNC(=O)[C@H](Cc2c[nH]c3ccccc23)NC1=O | 4.3 | 0.0154 | 0.067 | 0.244 |

From ChEMBL document CHEMBL1137420, “Design of cyclic peptides with agonist activity at melanocortin receptor-4” (Bioorg Med Chem Lett, 2006)
